In ChEMBL document CHEMBL4842312, “Phenoxazine nucleoside derivatives with a multiple activity against RNA and DNA viruses” (Eur J Med Chem, 2021):
In brackets after ≈: the same amount, converted by molar mass.

What was measured:
Human alphaherpesvirus 3 [1] = test: Antiviral activity against thymidine kinase positive Varicella zoster virus; type: functional, organism-based
Outline: (§1)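 Confluent HEL cultures received 100 CCID50 or 20 PFU of virus, with 2 h adsorption before inoculum removal. Cells were then incubated with compound from 100 μM downward. Cytopathicity or plaques were scored once untreated infected controls reached completion.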

Human alphaherpesvirus 3 [2] = test: Antiviral activity against thymidine kinase deficient Varicella zoster virus; type: functional, organism-based; outline: as §1
Human betaherpesvirus 5 [3] = test: Antiviral activity against Human cytomegalovirus AD169; type: functional, organism-based; settings: Human betaherpesvirus 5, AD169; outline: as §1
Human betaherpesvirus 5 [4] = test: Antiviral activity against Human cytomegalovirus Davis; type: functional, organism-based; settings: Human betaherpesvirus 5, Davis; outline: as §1
HEL = test: Cytotoxicity against human HEL cells assessed as reduction in cell viability measured after 3 days by beckman coulter counting method; type: cell-based; settings: 72 h, time 3 day
Outline: (§2)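 Cells were seeded at 5 × 10³/well, grown 24 h, then exposed to compound from 100 μM downward for 3 days at 37 °C. Cell number was counted with a Coulter counter.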

[5] = Selectivity index, ratio of CC50 for human HEL cells to EC50 for antiviral activity against thymidine kinase positive Varicella zoster virus; type: toxicity; settings: read-out: Ratio CC50/EC50
[6] = Selectivity index, ratio of CC50 for human HEL cells to EC50 for antiviral activity against thymidine kinase deficient Varicella zoster virus; type: toxicity; settings: read-out: Ratio CC50/EC50
[7] = Selectivity index, ratio of CC50 for human HEL cells to EC50 for Antiviral activity against Human cytomegalovirus AD169; type: toxicity; settings: read-out: Ratio CC50/EC50
[8] = Selectivity index, ratio of CC50 for human HEL cells to EC50 for Antiviral activity against Human cytomegalovirus Davis; type: toxicity; settings: read-out: Ratio CC50/EC50
[9] = test system: Tick-borne encephalitis virus; test: Antiviral activity against Tick-borne encephalitis virus infected in pig PEK cells assessed as reduction in virus plaque formation preincubated with virus for 1 hr followed by cell infection and measured after 1 hr by crystal violet staining based assay; type: functional, organism-based
Powassan virus = test: Antiviral activity against Powassan virus infected in pig PEK cells assessed as reduction in virus plaque formation preincubated with virus for 1 hr followed by cell infection and measured after 1 hr by crystal violet staining based assay; type: functional, organism-based
[10] = Selectivity index, ratio of CC50 for pig PEK cells to EC50 for Antiviral activity against Tick-borne virus encephalitis infected in pig PEK cells; type: toxicity, cell-based; settings: read-out: Ratio CC50/EC50
[11] = Selectivity index, ratio of CC50 for pig PEK cells to EC50 for Antiviral activity against Powassan virus infected in pig PEK cells; type: toxicity, cell-based; settings: read-out: Ratio CC50/EC50
[12] = Cytotoxicity in pig PEK cells assessed as reduction in cell viability measured after 5 days by resazurin dye based assay; set-up: species or system Sus scrofa, Kidney; settings: 120 h, time 5 day
Outline: (§3)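 Cells (about 10⁵/well, 5% FBS) were added to two-fold compound dilutions (eight concentrations from 100 μM; DMSO control) and held 5 days at 36.5 °C in CO2. Medium was then replaced with resazurin (25 μg/mL) for 4 h and stopped with SDS. Fluorescence was read at Ex 525 / Em 580–640 nm, with background wells without resazurin subtracted. Done in two replicates; CC50 calculated.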

Chikungunya virus = test: Antiviral activity against Chikungunya virus infected in African green monkey Vero cells assessed as reduction in virus plaque formation preincubated with virus for 1 hr followed by cell infection and measured after 1 hr by crystal violet staining based assay; type: functional, organism-based
[13] = Selectivity index, ratio of CC50 for African green monkey Vero cells to EC50 for Antiviral activity against Chikungunya virus infected in African green monkey Vero cells; type: toxicity; settings: read-out: Ratio CC50/EC50
Vero = test: (§4) Cytotoxicity in African green monkey Vero cells assessed as reduction in cell viability measured after 5 days by resazurin dye based assay; settings: chlorocebus sabaeus, vero, 120 h; time 5 day; outline: as §3
[14] = test system: Respiratory syncytial virus; test: Antiviral activity against Respiratory syncytial virus assessed as reduction in virus-induced cytopathic effect by MTS assay; type: functional, organism-based; settings: human respiratory syncytial virus
Influenza A virus = test: Antiviral activity against Influenza A virus (H1N1) infected in MDCK cells assessed as reduction in cytopathic effect preincubated with cells for 1 hrs followed by viral addition and measured after 24 hrs by Reed-Muench method; type: functional, organism-based
Outline: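 MDCK monolayers were pre-incubated 1 h at 37 °C with 3-fold compound dilutions (from 2 mg/mL DMSO stock), then infected at MOI 1 for 24 h. Supernatant yield was titrated by 10-fold dilutions on fresh MDCK for 72 h. Titre was read by hemagglutination with 1% chicken erythrocytes and calculated by Reed-Muench as TID50 per 100 μL.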

HEp-2 = test: Cytotoxicity in human Hep2 cells assessed as reduction in cell viability measured after 3 days by beckman coulter counting method; type: functional; settings: HEp-2, 72 h, time 3 day
Outline: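 Hep2 cells seeded at 5 × 10³ cells/well and allowed to grow 24 h, then exposed to compound dilutions starting at 100 μM for 3 days at 37 °C. Cell number measured by Coulter counter.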

MDCK = test: (§5) Cytotoxicity in dog MDCK cells assessed as reduction in cell viability measured after 3 days by beckman coulter counting method; type: cell-based, Canis lupus familiaris; settings: mdck, 72 h, time 3 day; outline: as §2
SARS-CoV-2 = test: Antiviral activity against SARS COV-2 infected in monkey vero cells assessed as reduction in virus-induced cytopathic effect preincubated with virus for 1 hr followed by cell infection and measured after 5 days by microscopic analysis; type: functional, organism-based; settings: Severe acute respiratory syndrome coronavirus 2, Vero
[15] = test system: Tick-borne encephalitis virus; test: Antiviral activity against Tick-borne encephalitis virus infected in PEK cells assessed as reduction in viral plaque formation incubated for 1 hr by Reed-Muench method; type: functional, organism-based
[16] = Selectivity index, ratio of CC50 for dog MDCK cells to EC50 for Influenza A virus (A/California/07/09(H1N1)) infected in MDCK cells; type: toxicity, cell-based; settings: read-out: Ratio CC50/EC50
Human alphaherpesvirus 1 = test: Antiviral activity against Herpes simplex virus 1 infected in HEL cells assessed as reduction in viral plaque formation; type: functional; outline: as §1
Human alphaherpesvirus 2 = test: Antiviral activity against Herpes simplex virus 2 infected in HEL cells assessed as reduction in viral plaque formation; type: functional; outline: as §1
Human alphaherpesvirus 3 [17] = test: Antiviral activity against Varicella zoster virus infected in HEL cells assessed as reduction in viral plaque formation; type: functional; outline: as §1
Human betaherpesvirus 5 [18] = test: Antiviral activity against cytomegalovirus infected in HEL cells assessed as reduction in viral plaque formation; type: functional
Outline: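 Confluent HEL cultures infected with 20 PFU of CMV (AD-169 or Davis), 2 h adsorption, inoculum removed, then compounds added at varying concentrations from 100 μM. Plaques scored once complete in untreated infected controls.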

Human alphaherpesvirus 3 [19] = test: Antiviral activity against Varicella zoster virus assessed as inhibition of viral replication; type: functional, organism-based
[20] = test system: Omsk hemorrhagic fever virus; test: Antiviral activity against Omsk hemorrhagic fever virus infected in pig PEK cells assessed as reduction in virus plaque formation preincubated with virus for 1 hr followed by cell infection and measured after 1 hr by crystal violet staining based assay; type: functional, organism-based
[21] = Selectivity index, ratio of CC50 for pig PEK cells to EC50 for Antiviral activity against Omsk hemorrhagic fever virus infected in pig PEK cells; type: toxicity, cell-based; settings: read-out: Ratio CC50/EC50
[22] = as §4; settings: chlorocebus sabaeus, Vero cells; time 5 day; outline: as §3
[23] = as §5; type: cell-based, Canis lupus familiaris; settings: MDCK cells, time 3 day; outline: as §2
[24] = Selectivity index, ratio of CC50 for human Hep2 cells to EC50 for Respiratory syncytial virus; type: toxicity; settings: read-out: Ratio CC50/EC50
Human alphaherpesvirus 3 [25] = test: Antiviral activity against thymidine kinase deficient Varicella zoster virus infected in HEL cells assessed as reduction in viral plaque formation incubated for 2 hrs; type: functional, organism-based; settings: Human alphaherpesvirus 3, HEL; outline: as §1
Human alphaherpesvirus 3 [26] = test: Antiviral activity against wild type Varicella zoster virus infected in HEL cells assessed as reduction in viral plaque formation incubated for 2 hrs; type: functional, organism-based; settings: Human alphaherpesvirus 3, HEL; outline: as §1

Row | Structure (SMILES) | EC50 (Human alphaherpesvirus 3 [1]) [µM] | EC50 (Human alphaherpesvirus 3 [2]) [µM] | EC50 (Human betaherpesvirus 5 [3]) [µM] | EC50 (Human betaherpesvirus 5 [4]) [µM] | CC50 (HEL) [µM] | selectivity ratio [8] | EC50 [9] [µM] | EC50 (Powassan virus) [µM] | selectivity ratio [11] | CC50 [12] [µM] | CC50 (Vero) [µM] | EC50 [14] [µM] | EC50 (Influenza A virus) [µM] | CC50 (HEp-2) [µM] | CC50 (MDCK) [µM] | EC50 (SARS-CoV-2) [µM] | further results
1 | CCCCCCCCOc1ccc2c(c1)Nc1nc(=O)n([C@H]3C[C@H](O)[C@@H](CO)O3)cc1O2 | 0.42 | 15.9 | 54.7 | 42.3 | > 100 | > 2 | 2.8 | 1.5 | > 66 | > 100 | > 100 | > 100 | 82 | > 100 | > 100 | > 100 | selectivity ratio [5]: > 238; selectivity ratio [6]: > 6; selectivity ratio [7]: > 2; selectivity ratio [10]: > 35; EC50 (Chikungunya virus): 2.5 µM; selectivity ratio [13]: > 40
2 | COc1ccc(C(OC[C@H]2O[C@@H](n3cc4c(nc3=O)Nc3ccccc3O4)C[C@@H]2O)(c2ccccc2)c2ccc(OC)cc2)cc1 |  |  |  |  |  |  |  |  |  |  |  |  |  |  |  |  | EC50 [15]: 0.4 µM
3 | CCCCCCCCCCOc1ccc2c(c1)Nc1nc(=O)n([C@H]3C[C@H](O)[C@@H](CO)O3)cc1O2 | 0.68 | 15.2 | > 100 | 10.4 | 50.3 | 5 | 40 | 4.4 | > 22 | > 100 | > 100 | > 100 | 3.4 | > 100 | > 100 | > 100 | selectivity ratio [6]: 3; selectivity ratio [16]: > 29
4 | Cc1cn2c(=O)c3ncn(COC(CO)CO)c3nc2[nH]1 |  |  |  |  |  |  |  |  |  |  |  |  |  |  |  |  | MIC (Human alphaherpesvirus 1): 0.07 µM (≈ 0.0205 µg/mL); MIC (Human alphaherpesvirus 2): 0.07 µM (≈ 0.0205 µg/mL); MIC (Human alphaherpesvirus 3 [17]): 14.3 µM (≈ 4.19 µg/mL); MIC (Human betaherpesvirus 5 [18]): 14.3 µM (≈ 4.19 µg/mL)
5 | O=c1[nH]c(=O)n([C@H]2C[C@H](O)[C@@H](CO)O2)cc1/C=C/Br [BRIVUDINE] | 0.034 | 0.42 |  |  | > 300 |  |  |  |  |  |  |  |  |  |  |  | EC50 (Human alphaherpesvirus 3 [19]): 3.4 µM
6 | COc1ccc(C(OCCOCn2cc3c(nc2=O)N(C)c2ccccc2O3)(c2ccccc2)c2ccc(OC)cc2)cc1 | > 20 | > 20 | 48.9 | 44.7 | > 100 | > 2 | 16 | 8 | > 12 | > 100 | > 100 | > 100 | 79 | > 100 | > 100 | > 100 | selectivity ratio [7]: > 2; EC50 [20]: 3.1 µM; selectivity ratio [10]: > 6; selectivity ratio [21]: > 32; EC50 (Chikungunya virus): 6.1 µM; selectivity ratio [13]: > 16
7 | O=c1nc2c(cn1[C@H]1C=C[C@@H](O)C1)Oc1ccccc1N2 | > 100 | 64.4 | > 20 | > 100 | > 100 |  |  |  |  |  |  | 11 |  | 80 |  | > 100 | CC50 at 120 h [22]: > 100 µM; CC50 at 72 h [23]: > 100 µM; selectivity ratio [24]: 7
8 | Cc1cn2c(=O)c3ncn(COCCO)c3nc2[nH]1 |  |  |  |  |  |  |  |  |  |  |  |  |  |  |  |  | MIC (Human alphaherpesvirus 1): 1.52 µM (≈ 0.4 µg/mL); MIC (Human alphaherpesvirus 2): 1.52 µM (≈ 0.4 µg/mL)
9 | O=c1nc2c(cn1[C@H]1C[C@H](O)[C@@H](CO)O1)Oc1ccccc1N2 |  |  |  |  |  |  |  |  |  |  |  |  |  |  |  |  | EC50 (Human alphaherpesvirus 3 [25]): 10 µM; EC50 (Human alphaherpesvirus 3 [26]): 0.06 µM
